Experiment [1] is described as follows: Inhibition of His tagged Escherichia coli ATCC 25922 DNA gyrase A expressed in Escherichia coli BL21 (DE3) pLysS cells assessed as reduction in enzyme-mediated supercoiling of relaxed plasmid DNA pNO1 after 30 mins in presence of biotinylated TFO1 by fluorescence assay.
The nature of experiment [2]: Inhibition of Escherichia coli DNA topoisomerase 4 assessed as reduction in decatenation activity using kinetoplast concatenated DNA as substrate after 30 mins by picogreen dye based fluorescence assay.
In experiment [3] the test system is Escherichia coli. The experiment is described as follows: Antibacterial activity against fluoroquinolone resistant Escherichia coli SKM18 by CLSI M100-S17 protocol based method. It is filed as functional.
Experiment [4] relates to Escherichia coli. The experiment is described as follows: Antibacterial activity against wild type Escherichia coli ATCC 25922 by CLSI M100-S17 protocol based method. It is filed as functional.
Experiment [5] deals with Acinetobacter baumannii. The experiment is described as follows: Antibacterial activity against carbapenem resistant Acinetobacter baumannii by broth microdilution method. It is filed as functional. In outline: (§1)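 MICs were determined by CLSI broth methods, except that organisms were grown in brain–heart–infusion medium. The panel comprised wild-type and resistant E. coli and A. baumannii strains, including 12 strains whose details are given by reference.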
(In general: Dilution methods test growth across graded concentrations, often in twofold steps.)

For experiment [6], the system named is Escherichia coli. The experiment is described as follows: Antibacterial activity against quinolone resistant Escherichia coli by broth microdilution method. It is filed as functional. In outline: as §1
Experiment [7] deals with Escherichia coli. The experiment is described as follows: Antibacterial activity against beta-lactam resistant Escherichia coli by broth microdilution method. It is filed as functional. In outline:
as §1

The subject of experiment [8] is Acinetobacter baumannii. The experiment is described as follows: Antibacterial activity against multidrug resistant Acinetobacter baumannii by broth microdilution method. It is filed as functional. In outline:
as §1

Experiment [9] deals with Acinetobacter baumannii. The experiment is described as follows: Antibacterial activity against wild type Acinetobacter baumannii by broth microdilution method. It is filed as functional. In outline:
as §1

In experiment [10] the test system is Escherichia coli. In words: Antibacterial activity against wild type Escherichia coli by broth microdilution method. It is filed as functional. In outline: as §1
The test system of experiment [11] is Escherichia coli. The experiment is described as follows: Antibacterial activity against aminoglycoside resistant Escherichia coli by broth microdilution method. It is filed as functional. In outline:
as §1

In experiment [12] the test system is Acinetobacter baumannii. The experiment is described as follows: Antibacterial activity against beta-lactam resistant Acinetobacter baumannii by broth microdilution method. It is filed as functional. In outline: as §1
Experiment [13] has as its system Acinetobacter baumannii. The experiment is described as follows: Antibacterial activity against quinolone resistant Acinetobacter baumannii by broth microdilution method. It is filed as functional. In outline: as §1
In experiment [14] the test system is Acinetobacter baumannii. In words: Antibacterial activity against aminoglycoside resistant Acinetobacter baumannii by broth microdilution method. It is filed as functional. In outline:
as §1

Experiment [15] concerns Escherichia coli. In words: Antibacterial activity against multidrug resistant Escherichia coli by broth microdilution method. It is filed as functional. In outline:
as §1

Experiment [16] has as its system Escherichia coli. The experiment is described as follows: Selectivity ratio of MIC for wild type Escherichia coli ATCC 25922 in presence of HSA to MIC for wild type Escherichia coli ATCC 25922. It is filed as functional.
In experiment [17] the test system is Acinetobacter baumannii. In words: Antibacterial activity against wild type Acinetobacter baumannii ATCC BAA-747 by CLSI M100-S17 protocol based method. It is filed as functional.
The test system of experiment [18] is Acinetobacter baumannii. The experiment is described as follows: Antibacterial activity against fluoroquinolone resistant Acinetobacter baumannii isolate MMX2240 by CLSI M100-S17 protocol based method. It is filed as functional.
Experiment [19] relates to Klebsiella pneumoniae. In words: Antibacterial activity against wild type Klebsiella pneumoniae ATCC 35657 by CLSI M100-S17 protocol based method. It is filed as functional.
Experiment [20] has as its system Escherichia coli. In words: Antibacterial activity against quinolone resistance Escherichia coli isolate ELZ4251 harboring gyrA/parC mutant by CLSI M100-S17 protocol based method. It is filed as functional.
For experiment [21], the system named is Escherichia coli. The experiment is described as follows: Antibacterial activity against wild type Escherichia coli ATCC 25922 in presence of HSA by CLSI M100-S17 protocol based method. It is filed as functional.

≈ marks a conversion by molar mass, not a printed value.

In general, IC50 refers to the concentration at which inhibition is half-maximal. Usually MIC stands for the smallest concentration in the dilution series that meets the test's criterion for growth inhibition. Usually MIC50 stands for an inhibitory concentration at the 50% level, which refers to growth in some studies and to a panel of isolates in others. A word on the MIC90: it is an inhibitory concentration at the 90% level, which refers to growth in some studies and to a panel of isolates in others. The low end stands for higher susceptibility, the high end for lower susceptibility.

Turning to `CCNCc1cc2cc3c(cc2n1C)CCCCc1c-3[nH]c(=O)c(C(=O)O)c1O`, the IC50 in experiment [1] worked out at 0.8 µM; in [2], 15.3 µM. For the same compound, the values for the MIC in experiment [3] and in experiment [4] were 3.1 µg/mL (≈ 7.84 µM) and 0.78 µg/mL (≈ 1.97 µM), respectively.

Regarding `C[C@H]1COc2c(N3CCN(C)CC3)c(F)cc3c(=O)c(C(=O)O)cn1c23.C[C@H]1COc2c(N3CCN(C)CC3)c(F)cc3c(=O)c(C(=O)O)cn1c23.O` [LEVOFLOXACIN], the MIC in experiment [5] lay in the range of 0.06 to 64 µg/mL; in experiment [6] it was 0.015 to 32 µg/mL; in [7], 0.015 to 32 µg/mL; in experiment [8] it was 0.06 to 64 µg/mL; in [11], 0.015 to 32 µg/mL; in [12] it was 0.06 to 64 µg/mL. In addition, the MIC in experiment [13] was 0.06 to 64 µg/mL; in [14], 0.06 to 64 µg/mL; in [15] it was 0.015 to 32 µg/mL. For the same compound, the MIC50 in [5] (Acinetobacter baumannii) was 2 µg/mL; in experiment [6] (Escherichia coli), 0.06 µg/mL; in [7] (Escherichia coli), 0.06 µg/mL; in experiment [8] (Acinetobacter baumannii), 2 µg/mL; in experiment [9], 2 µg/mL; in experiment [10] it was 0.06 µg/mL. The MIC50 in experiment [11] (Escherichia coli) came to 0.06 µg/mL; in [12] (Acinetobacter baumannii) it was 2 µg/mL; in experiment [13] (Acinetobacter baumannii), 2 µg/mL; in experiment [14] (Acinetobacter baumannii), 2 µg/mL; in [15] (Escherichia coli), 0.06 µg/mL. Besides, the MIC90 in [5] (Acinetobacter baumannii) is 16 µg/mL; in experiment [6] (Escherichia coli) it was 32 µg/mL; in experiment [7] (Escherichia coli) it was 32 µg/mL; in [8] (Acinetobacter baumannii), 16 µg/mL; in experiment [9] it was 16 µg/mL; in experiment [10], 32 µg/mL. Besides, the MIC90 is 32 µg/mL in experiment [11] (Escherichia coli); 16 µg/mL in [12] (Acinetobacter baumannii); 16 µg/mL in experiment [13] (Acinetobacter baumannii); 16 µg/mL in experiment [14] (Acinetobacter baumannii); 32 µg/mL in experiment [15] (Escherichia coli).

Regarding `CNCc1cc2c3c(ccc2n1C)-c1[nH]c(=O)c(C(=O)O)c(O)c1CCC3`, the results for the IC50 in [1] and in experiment [2] were 1 µM and 27.9 µM, respectively. Further, the results for the MIC in [3] and in [4] were 6.3 µg/mL (≈ 17.1 µM) and above 12.5 µg/mL, respectively.

Regarding `CNCc1cc2cc3c(cc2n1C)SCCc1c-3[nH]c(=O)c(C(=O)O)c1O`, the Ratio in [16] is 8 - 16. Further, the MIC was 0.49 µg/mL (≈ 1.27 µM) in experiment [3]; 3.9 µg/mL (≈ 10.1 µM) in [17]; 7.8 µg/mL (≈ 20.2 µM) in experiment [18]; 1 µg/mL (≈ 2.59 µM) in experiment [19]; 1.6 µg/mL (≈ 4.15 µM) in [20]; 1 µg/mL (≈ 2.59 µM) in experiment [4]. For the same compound, in experiment [21], the MIC came to 7.8 µg/mL.

In the case of `CC(C)NCc1cc2cc3c(cc2n1C)SCCc1c-3[nH]c(=O)c(C(=O)O)c1O`, the Ratio in experiment [16] is reported as 8 - 16. Besides, the MIC in experiment [3] stood at 1 µg/mL (≈ 2.42 µM); in experiment [17], 2 µg/mL (≈ 4.84 µM); in experiment [18] it was 3.9 µg/mL (≈ 9.43 µM); in [19] it was 2 µg/mL (≈ 4.84 µM); in experiment [20], 3.1 µg/mL (≈ 7.5 µM); in experiment [4] it was 2 µg/mL (≈ 4.84 µM). The MIC in experiment [21] came to 15.6 µg/mL.

As to `CC(C)NCc1cc2cc3c(cc2n1C)OCCc1c-3[nH]c(=O)c(C(=O)O)c1O`, the Ratio in experiment [16] is given as 2 - 4. Further, the MIC was found to be 0.49 µg/mL (≈ 1.23 µM) in [3]; 3.9 µg/mL (≈ 9.81 µM) in experiment [17]; 6.3 µg/mL (≈ 15.9 µM) in experiment [18]; 1.6 µg/mL (≈ 4.03 µM) in [19]; 1 µg/mL (≈ 2.52 µM) in experiment [20]; 0.49 µg/mL (≈ 1.23 µM) in experiment [4]. In addition, the minimal inhibitory concentration (MIC) in experiment [21] was 2 µg/mL.

For the compound `CCc1c(-c2ccc3c(c2)cc(CN(C)C)n3C)[nH]c(=O)c(C(=O)O)c1O`, in [16], the Ratio is on record as 2 - 4. Also, the MIC worked out at 6.3 µg/mL (≈ 17.1 µM) in experiment [3]; 0.78 µg/mL (≈ 2.11 µM) in experiment [17]; 3.1 µg/mL (≈ 8.39 µM) in [18]; 0.78 µg/mL (≈ 2.11 µM) in experiment [19]; 6.3 µg/mL (≈ 17.1 µM) in experiment [20]; 0.39 µg/mL (≈ 1.06 µM) in [4]. The MIC in experiment [21] is 3.1 µg/mL.

Values taken from ChEMBL document CHEMBL4190388, “Discovery and Optimization of Indolyl-Containing 4-Hydroxy-2-Pyridone Type II DNA Topoisomerase Inhibitors Active against Multidrug Resistant Gram-negative Bacteria” (J Med Chem, 2018).
